Experiments:
[1] = Antioxidant activity assessed as trolox equivalent of inhibition of H2O2-induced bovine serum albumin oxidation after 1 hr by spectrophotometry
[2] = Antioxidant activity assessed as inhibition of lipid peroxidation after 60 mins by TBARS assay; format: functional
Method in brief: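 Olive oil (10.0 µg) was emulsified with Tween-40 in 0.2 M Tris-HCl, pH 7.4. The emulsion was UV-irradiated at 254 nm for 60 min, then stirred 24 h at room temperature. Thiobarbituric acid-reactive species were developed in a boiling water bath for 90 min and centrifuged, and the supernatant was read at 532 nm. Inhibition was given as % versus a blank without compound.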

[3] = Antioxidant activity assessed as trolox equivalent of lipid peroxidation inhibition after 60 mins by TBARS assay; format: functional
[4] = Antioxidant activity assessed as inhibition of H2O2-induced bovine serum albumin oxidation after 1 hr by spectrophotometry
[5] = Antioxidant activity assessed as inhibition of Fe3+ ion-induced 2-deoxyribose oxidation after 24 hrs by TBA method; format: functional
Method in brief: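 EDTA, FeCl3 and H2O2 (1.0 mM each) were preincubated for 1 h at 37 °C. 2-Deoxyribose (28 mM) and ascorbic acid (1.0 mM) were then added. Compounds at 5, 10 or 20 µM (150 µL per 1350 µL mixture) were incubated 24 h at 37 °C. Degradation was measured with TBA 0.5%/TCA 2.5% at 90 °C for 3 h, read at 532 nm, in triplicate.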

[6] = Antioxidant activity assessed as trolox equivalent of inhibition of Fe3+ ion-induced 2-deoxyribose oxidation after 24 hrs by TBA method; format: functional
[7] = test system: Radical scavenging activity; experiment: Antioxidant activity assessed as DPPH radical scavenging activity after 30 mins by spectrophotometry; format: functional
[8] = Antioxidant activity assessed as inhibition of H2O2-induced bovine serum albumin oxidation after 10 mins by spectrophotometry; format: functional; conditions: in the assay text read “after 1 hr” for “after 10 mins”
Method in brief: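 BSA (10 mg/mL) was incubated 1 h at 37 °C in 20 mM phosphate, pH 7.4, with FeCl3 400 µM, H2O2 3 mM, ascorbate 400 µM and metabolite at 5, 10 or 20 µM. Carbonyls were derivatized with DNPH (20 mM in 2 N HCl) and TCA 20%, then centrifuged. The pellet was washed with EtOH/EtOAc, dissolved in 6 M guanidine-HCl, pH 6.5, and read at 370 nm. Runs were in triplicate, as % versus blank.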

[9] = test system: Radical scavenging activity; experiment: Antioxidant activity assessed as trolox equivalent of DPPH radical scavenging activity after 30 mins by spectrophotometry; format: functional
[10] = Antioxidant activity assessed as hydroxyl radical scavenging activity at 20 uM; format: functional

| IC50 [2] | IC50 [4] | IC50 [5] | IC50 [7] | IC50 [8] | Structure (SMILES) | Activity [1] | Activity [3] | Activity [6] | Activity [7] | Activity [9] | Activity [10] |
| --- | --- | --- | --- | --- | --- | --- | --- | --- | --- | --- | --- |
| 33.1 µM | 10.7 µM | 26.5 µM | > 300 µM | – | COc1ccc(/C=C/C(=O)OC[C@H]2O[C@@H](O[C@H]3OC=C[C@@]4(O)[C@@H]3[C@](C)(O)C[C@@H]4O)[C@H](O)[C@@H](O)[C@@H]2O)cc1OC | 6.5 | 1 | 0.7 | Dose-dependent effect | – | – |
| 44.2 µM | – | 52.2 µM | > 300 µM | 38.9 µM | CC(=O)O[C@]1(C)C[C@H](O)[C@H]2C=CO[C@H](O[C@@H]3O[C@H](CO)[C@@H](O)[C@H](O)[C@H]3O)[C@H]21 | 1.8 | 0.7 | 0.3 | Dose-dependent effect | – | – |
| 20.9 µM | – | 32 µM | 14 µM | 32.8 µM | COc1cc(/C=C/C(=O)O[C@H]2[C@H](O[C@@H]3O[C@@H](C)[C@H](O)[C@@H](O)[C@H]3O[C@@H]3OC[C@H](O)[C@@H](O)[C@H]3O)[C@@H](O)[C@H](OCCc3ccc(O)c(O)c3)O[C@@H]2CO)ccc1O | 2.1 | 1.5 | 0.6 | Dose-dependent effect | 1.5 | – |
| 31.8 µM | – | 18 µM | 21 µM | 69.2 µM | Cc1c(C)c2c(c(C)c1O)CCC(C)(C(=O)O)O2 (stereo unspecified) [TROLOX] | – | – | – | – | – | – |
| 26.3 µM | – | 33.5 µM | 38.3 µM | 38 µM | C[C@@H]1O[C@@H](O[C@@H]2[C@@H](O)[C@H](OCCc3ccc(O)c(O)c3)O[C@H](COC(=O)/C=C/c3ccc(O)c(O)c3)[C@H]2O)[C@H](O[C@@H]2OC[C@H](O)[C@@H](O)[C@H]2O)[C@H](O)[C@H]1O | 1.8 | 1.2 | 0.7 | Dose-dependent effect | 0.5 | – |
| – | – | – | > 300 µM | – | COc1ccc(/C=C/C(=O)OC[C@H]2O[C@@H](O[C@H]3OC=C[C@H]4[C@@H]3[C@](C)(O)C[C@@H]4O)[C@H](O)[C@@H](O)[C@@H]2O)cc1OC | – | – | – | – | – | – |
| 16.3 µM | – | 34.6 µM | 16.5 µM | 44.8 µM | C[C@@H]1O[C@@H](O[C@@H]2[C@@H](O)[C@H](OCCc3ccc(O)c(O)c3)O[C@H](CO)[C@H]2OC(=O)/C=C/c2ccc(O)c(O)c2)[C@H](O[C@@H]2OC[C@H](O)[C@@H](O)[C@H]2O)[C@H](O)[C@H]1O | 1.5 | 2 | 0.5 | Dose-dependent effect | 1.4 | 54.7% |
| 67.3 µM | 10.4 µM | 13.2 µM | > 300 µM | – | COc1ccc(/C=C/C(=O)OC[C@H]2O[C@@H](O[C@H]3OC=C[C@@]4(O)[C@@H]3[C@](C)(O)C[C@@H]4O)[C@H](O)[C@@H](O)[C@@H]2O)cc1 | 6.6 | 0.5 | 1.4 | Dose-dependent effect | – | – |
| 39 µM | – | 12.9 µM | > 300 µM | 12.8 µM | COc1ccc(/C=C/C(=O)OC[C@H]2O[C@@H](O[C@H]3OC=C[C@@]4(O)[C@@H]3[C@](C)(O)C[C@@H]4O)[C@H](O[C@@H]3O[C@H](CO)[C@@H](O)[C@H](O)[C@H]3O)[C@@H](O)[C@@H]2O)cc1 | 5.4 | 0.8 | 1.4 | Dose-dependent effect | – | – |
| 9.7 µM | – | 26.4 µM | 15.3 µM | 57.2 µM | C[C@@H]1O[C@@H](O[C@@H]2[C@@H](O)[C@H](OCCc3ccc(O)c(O)c3)O[C@H](CO)[C@H]2OC(=O)/C=C/c2ccc(O)c(O)c2)[C@H](O)[C@H](O)[C@H]1O [ACETOSIDE] | 1.2 | 3.3 | 0.5 | Dose-dependent effect | 1.3 | – |
| 46.7 µM | – | 37.3 µM | 11 µM | 18.1 µM | COc1cc(/C=C/C(=O)OC[C@H]2O[C@@H](OCCc3ccc(O)c(O)c3)[C@H](O)[C@@H](O[C@@H]3O[C@@H](C)[C@H](O)[C@@H](O)[C@H]3O[C@@H]3OC[C@H](O)[C@@H](O)[C@H]3O)[C@@H]2O)ccc1O | 3.8 | 0.7 | 0.5 | Dose-dependent effect | 1.9 | – |
| 45.5 µM | – | 51 µM | > 300 µM | 23.5 µM | CC(=O)O[C@]1(C)C[C@H](O)[C@@]2(O)C=CO[C@H](O[C@@H]3O[C@H](CO)[C@@H](O)[C@H](O)[C@H]3O)[C@H]21 | 2.9 | 0.7 | 0.3 | Dose-dependent effect | – | – |

— ChEMBL document CHEMBL1152540, “Antioxidant efficacy of iridoid and phenylethanoid glycosides from the medicinal plant Teucrium chamaedris in cell-free systems” (Bioorg Med Chem, 2009)
